ChEMBL document CHEMBL4706642, “Discovery of a Potent Dual Inhibitor of Acetylcholinesterase and Butyrylcholinesterase with Antioxidant Activity that Alleviates Alzheimer-like Pathology in Old APP/PS1 Mice” (J Med Chem, 2021)
Active and inactive are the calls of the source.

Legend:
[1] = Permeability of the compound in PBS/EtOH buffer (70:30) by PAMPA-BBB assay; type: ADME; conditions: read-out: permeability
Outline: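 PAMPA-BBB permeability, reported as Pe in 10⁻⁶ cm s⁻¹, with CNS+ defined as Pe > 5.1. Mean ± SD of three experiments, each in triplicate.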

Mus musculus [2] = assay: Memory enhancement effect in 11 months old APP/PS1 double mutant-transgenic mouse model assessed as number of trials required to reach criterion at 2 mg/kg, ip administered thrice a week for 4 weeks measured on trail day 1 by memory flexibility text; type: functional
Outline: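 Memory flexibility test in male APP/PS1 mice treated i.p. with 2 mg/kg in saline (or vehicle), three times weekly for 4 weeks. The number of trials to reach criterion was counted on each testing day over 4 days. Mean ± SEM, n = 7 per group; one-way ANOVA with Bonferroni post hoc.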

Mus musculus [3] = assay: Antialzheimer activity in 6 months young APP/PS1 double mutant-transgenic mouse model assessed as amyloid beta42 levels in hippocampus at 2 mg/kg, ip administered thrice a week for 4 weeks by ELISA; type: functional, organism-based
Outline: (§1)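 Male APP/PS1 mice received 2 mg/kg i.p. in saline (or vehicle), three times weekly for 4 weeks. After the behavioral tests, hippocampus was collected and Aβ40 and Aβ42 were measured with a specific ELISA kit. Mean ± SEM, n = 7 mice per group; one-way ANOVA with Bonferroni post hoc.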

[4] = biological target: Beta-secretase 1 (Homo sapiens) (UniProt P56817); assay: Inhibition of recombinant human BACE-1 at 1 uM using methoxycoumarin-Ser-Glu-Val-Asn-Leu-Asp-Ala-Glu-Phe-Lys-dinitrophenyl as substrate preincubated for 1 hr followed by substrate addition and measured after 15 mins by fluorescence based assay relative to control; conditions: time 75.0 min
Mus musculus [5] = assay: Neuroprotective activity in 6 months young APP/PS1 double mutant-transgenic mouse model assessed as decrease in 4-hydroxy-2-nonenal levels in hippocampus at 2 mg/kg, ip administered thrice a week for 4 weeks by Hoechst staining based immunofluorescence analysis; type: functional, organism-based
Outline: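 Hippocampal 4-hydroxy-2-nonenal was assessed by immunofluorescence with Hoechst counterstain in male APP/PS1 mice given 2 mg/kg i.p. in saline (or vehicle), three times weekly for 4 weeks. Mean ± SEM, n = 4 mice per group; one-way ANOVA with Bonferroni post hoc.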

Mus musculus [6] = assay: Antiinflammatory activity in 11 months old APP/PS1 double mutant-transgenic mouse model assessed as reduction in GFAP level in hippocampus at 2 mg/kg, ip administered thrice a week for 4 weeks by Hoechst staining based immunofluorescence analysis; type: functional, organism-based
Outline: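 Hippocampal GFAP immunofluorescence with Hoechst nuclear counterstain in male APP/PS1 mice after 2 mg/kg i.p. in saline (or vehicle), three times per week for 4 weeks. Mean ± SEM, n = 4 mice per group; one-way ANOVA with Bonferroni post hoc.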

Mus musculus [7] = assay: Antialzheimer activity in 6 months young APP/PS1 double mutant-transgenic mouse model assessed as time interval between two EPSPs in CA3 region of hippocampus at 2 mg/kg, ip administered thrice a week for 4 weeks at 10 ms stimulus interval by fluorescence microscopy based electrophysiology method (reference value: 3.18 +/- 0.8 ms); type: functional
Outline: (§2)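 Paired-pulse facilitation in hippocampal slices from male APP/PS1 mice dosed i.p. with 2 mg/kg in saline (or vehicle), three times per week for 4 weeks. Two EPSPs were evoked at intervals of 10–200 ms, and the index is the R2/R1 fEPSP slope ratio. Mean ± SEM of 9 slices from 3 mice per group; two-way ANOVA with Bonferroni post hoc.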

Mus musculus [8] = assay: Antialzheimer activity in 6 months young APP/PS1 double mutant-transgenic mouse model assessed as amyloid beta40 levels in hippocampus at 2 mg/kg, ip administered thrice a week for 4 weeks by ELISA; type: functional, organism-based; outline: as §1
Mus musculus [9] = assay: Antialzheimer activity in 11 months old APP/PS1 double mutant-transgenic mouse model assessed as time interval at which EPSP-evoked calcium-dependent vesicle release in CA3 region of hippocampus causing short-term plasticity at 2 mg/kg, ip administered thrice a week for 4 weeks measured at 10 ms interval by fluorescence microscopy based electrophysiology method (reference value: 2.05 +/- 0.2 ms); type: functional; outline: as §2
[10] = Antioxidant activity assessed as DPPH radical scavenging activity incubated for 30 mins under dark condition by UV-Vis spectrophotometric analysis; type: functional
Acetylcholinesterase [11] = biological target: Acetylcholinesterase (Electrophorus electricus, UniProt O42275); assay: Displacement of propidium iodide from PAS-region of electric eel AChE assessed as dissociation constant by spectrofluorimetric analysis
Outline: (§3)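 Back-titration fluorescence assay using electric eel AChE (type VI-S). Inhibitor was added in successive aliquots from a MeOH stock. Emission was read at 602 nm with excitation at 535 nm, after subtracting blanks. […] Three independent experiments.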

Acetylcholinesterase [12] = biological target: Acetylcholinesterase (Homo sapiens, UniProt P22303); assay: Mixed-type inhibition of recombinant human AChE assessed as inhibition constant using acetylthiocholine iodide as substrate by Cornish-Bowden plot analysis
Outline: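 Kinetics on human recombinant AChE with acetylthiocholine at 0.113–0.566 mM and inhibitor at 0.17–1.36 nM. Lineweaver–Burk plots were fitted by weighted least squares. Ki was taken as the negative x-intercept of a replot of slopes vs [I]. K'i came from a plot of apparent 1/vmax vs [I]. Two independent experiments, each in triplicate.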

[13] = biological target: Acetylcholinesterase (Electrophorus electricus) (UniProt O42275); assay: Displacement of propidium iodide from PAS-region of electric eel AChE assessed as decrease in fluorescence intensity by spectrofluorimetric analysis; outline: as §3
Mus musculus [14] = assay: Cognitive enhancing effect in 6 months young APP/PS1 double mutant-transgenic mouse model assessed as increase in preference index for object at 2 mg/kg, ip administered thrice a week for 4 weeks by novel object recognition test; type: functional, organism-based
Outline: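 Male APP/PS1 mice received 2 mg/kg i.p. in saline (or vehicle), three times per week for 4 weeks. Preference index = time exploring the relocated or novel object divided by total time exploring both objects. Mean ± SEM, n = 7 per group; one-way ANOVA with Bonferroni post hoc.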

[15] = biological target: Acetylcholinesterase (Electrophorus electricus) (UniProt O42275); assay: Displacement of propidium iodide from PAS-region of electric eel AChE assessed as decrease in fluorescence intensity at 4 to 64 uM by spectrofluorimetric analysis relative to control; parameters: scale not given: the % may be the effect or the level left; conditions: dose 4-64 µM; outline: as §3
Mus musculus [16] = assay: (§4) Antialzheimer activity in 11 months old APP/PS1 double mutant-transgenic mouse model assessed as postsynaptic potential in CA3 region of hippocampus at 2 mg/kg, ip administered thrice a week for 4 weeks followed by stimulation with 1 to 10 uA EPSP by fluorescence microscopy based electrophysiology method (reference value: 0.293 +/- 0.105 mV/ms); type: functional
Outline: (§5)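 Hippocampal slices from male APP/PS1 mice given 2 mg/kg i.p. in saline (or saline alone), three times per week for 4 weeks. Input–output curves were built from evoked fEPSP slopes and fiber volley amplitudes, with values taken at the maximum current intensity. Mean ± SEM of 9 slices from 3 mice per group; two-way ANOVA with Bonferroni post hoc.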

Mus musculus [17] = assay: as §4, with “6” for “11”, “young” for “old”, “fiber volley amplitude” for “postsynaptic potential”, “0.719” for “0.293”, “0.175” for “0.105”; type: functional; outline: as §5
Mus musculus [18] = assay: Cognitive enhancing effect in 11 months old APP/PS1 double mutant-transgenic mouse model assessed as effect on number of times animal crossing central area in transparent cage at 2 mg/kg, ip administered thrice a week for 4 weeks by LOF test; type: functional, organism-based
Outline: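 Open-field locomotor test in male APP/PS1 mice after 2 mg/kg i.p. in saline (or vehicle), three times per week for 4 weeks. Read-outs were time spent moving and number of crossings of the central area of a transparent cage. Mean ± SEM, n = 7 per group; one-way ANOVA with Bonferroni post hoc.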

Sequence of Beta-secretase 1 (Homo sapiens) (P56817 whole entry): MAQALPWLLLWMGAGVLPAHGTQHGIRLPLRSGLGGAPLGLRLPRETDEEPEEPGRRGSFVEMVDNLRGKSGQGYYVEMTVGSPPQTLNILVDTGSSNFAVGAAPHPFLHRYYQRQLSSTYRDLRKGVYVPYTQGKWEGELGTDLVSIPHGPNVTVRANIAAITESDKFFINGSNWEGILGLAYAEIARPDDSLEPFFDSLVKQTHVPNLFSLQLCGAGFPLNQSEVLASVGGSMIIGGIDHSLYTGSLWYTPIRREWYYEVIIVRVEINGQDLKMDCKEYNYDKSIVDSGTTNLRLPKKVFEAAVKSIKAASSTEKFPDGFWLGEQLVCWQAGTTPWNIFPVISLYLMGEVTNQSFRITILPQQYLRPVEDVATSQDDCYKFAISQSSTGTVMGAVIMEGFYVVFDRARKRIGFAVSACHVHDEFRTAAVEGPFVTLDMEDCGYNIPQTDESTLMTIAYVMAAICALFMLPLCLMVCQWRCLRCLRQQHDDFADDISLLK
Sequence of Acetylcholinesterase (Electrophorus electricus) (O42275 24-633 limits assumed): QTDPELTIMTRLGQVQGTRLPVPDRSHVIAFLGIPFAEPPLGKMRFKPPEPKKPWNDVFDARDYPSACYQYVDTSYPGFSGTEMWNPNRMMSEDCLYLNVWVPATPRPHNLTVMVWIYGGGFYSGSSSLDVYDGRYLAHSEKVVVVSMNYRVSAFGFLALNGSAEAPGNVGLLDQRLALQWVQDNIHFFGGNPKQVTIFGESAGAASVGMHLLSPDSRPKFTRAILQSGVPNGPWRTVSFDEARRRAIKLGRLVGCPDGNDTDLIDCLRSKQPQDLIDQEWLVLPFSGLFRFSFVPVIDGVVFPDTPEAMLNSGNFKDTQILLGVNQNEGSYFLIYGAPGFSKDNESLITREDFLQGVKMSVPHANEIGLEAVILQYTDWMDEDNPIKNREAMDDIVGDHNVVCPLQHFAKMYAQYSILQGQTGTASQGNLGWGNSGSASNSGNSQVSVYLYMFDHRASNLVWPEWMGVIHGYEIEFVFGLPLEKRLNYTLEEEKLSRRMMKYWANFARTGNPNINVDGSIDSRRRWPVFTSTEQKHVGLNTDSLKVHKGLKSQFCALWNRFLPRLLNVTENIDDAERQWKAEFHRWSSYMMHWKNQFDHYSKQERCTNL
Sequence of Acetylcholinesterase (Electrophorus electricus, UniProt O42275) (O42275 whole entry): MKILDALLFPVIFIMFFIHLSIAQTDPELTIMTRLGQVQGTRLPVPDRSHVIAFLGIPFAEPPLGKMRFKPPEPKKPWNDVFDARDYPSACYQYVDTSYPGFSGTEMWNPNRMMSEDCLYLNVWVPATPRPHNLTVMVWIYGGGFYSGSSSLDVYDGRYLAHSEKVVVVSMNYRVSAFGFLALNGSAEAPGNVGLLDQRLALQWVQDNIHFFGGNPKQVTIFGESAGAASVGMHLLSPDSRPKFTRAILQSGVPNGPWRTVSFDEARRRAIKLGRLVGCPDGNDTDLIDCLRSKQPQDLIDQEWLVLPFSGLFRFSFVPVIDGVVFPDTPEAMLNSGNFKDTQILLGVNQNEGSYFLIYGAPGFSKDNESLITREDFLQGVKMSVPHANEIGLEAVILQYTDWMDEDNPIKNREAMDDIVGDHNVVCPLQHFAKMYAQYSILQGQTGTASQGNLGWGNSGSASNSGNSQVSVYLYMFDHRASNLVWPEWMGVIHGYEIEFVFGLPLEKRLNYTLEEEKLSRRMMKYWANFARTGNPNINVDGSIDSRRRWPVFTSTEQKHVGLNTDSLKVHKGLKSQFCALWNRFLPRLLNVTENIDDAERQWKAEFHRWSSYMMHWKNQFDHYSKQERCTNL
Sequence of Acetylcholinesterase (Homo sapiens, UniProt P22303) (P22303 whole entry): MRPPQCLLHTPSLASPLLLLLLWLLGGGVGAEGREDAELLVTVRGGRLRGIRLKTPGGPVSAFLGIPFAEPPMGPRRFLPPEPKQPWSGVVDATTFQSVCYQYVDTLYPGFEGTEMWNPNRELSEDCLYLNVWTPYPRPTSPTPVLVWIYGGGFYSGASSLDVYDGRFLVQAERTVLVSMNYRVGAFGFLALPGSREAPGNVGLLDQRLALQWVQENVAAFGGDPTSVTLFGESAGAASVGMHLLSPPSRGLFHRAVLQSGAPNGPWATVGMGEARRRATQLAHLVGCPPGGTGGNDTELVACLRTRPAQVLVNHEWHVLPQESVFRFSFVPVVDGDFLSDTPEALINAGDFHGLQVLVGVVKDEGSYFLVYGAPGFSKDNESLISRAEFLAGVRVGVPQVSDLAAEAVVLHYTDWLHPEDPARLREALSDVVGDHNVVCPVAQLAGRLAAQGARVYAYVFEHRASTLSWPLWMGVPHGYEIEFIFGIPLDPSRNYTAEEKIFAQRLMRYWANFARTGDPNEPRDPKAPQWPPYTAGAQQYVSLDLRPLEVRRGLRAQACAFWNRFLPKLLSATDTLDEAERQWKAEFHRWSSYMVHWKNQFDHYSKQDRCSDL

| SMILES | Papp [1] | Activity (Mus musculus [2]) | Activity (Mus musculus [3]) | inhibition [4] | Activity (Mus musculus [5]) | Activity (Mus musculus [6]) | Time (Mus musculus [7]) | Activity (Mus musculus [8]) | Time (Mus musculus [9]) | IC50 [10] | Kd (Acetylcholinesterase [11]) | Ki (Acetylcholinesterase [12]) | Activity [13] | Activity (Mus musculus [14]) | Activity [15] | Activity (Mus musculus [16]) | Activity (Mus musculus [17]) | Activity (Mus musculus [18]) |
| --- | --- | --- | --- | --- | --- | --- | --- | --- | --- | --- | --- | --- | --- | --- | --- | --- | --- | --- |
| COc1cc(CNC(=O)CCCCCCNc2c3c(nc4cc(Cl)ccc24)CC2C=C(C)CC3C2)ccc1O (configuration not stated) | 17.2 ×10⁻⁶ cm/s | 14 | inactive | 7.4% | inactive | Active | 3.44 ms | inactive | 2.32 ms | 55.4 µM | 0.00359 µM | 0.00068 µM | Dose-dependent effect | inactive | 23% | 0.545 mV/ms | 0.399 mV/ms | inactive |
| COc1cc(CNC(=O)Cc2cn(CCCCC3=CC4Cc5nc6cc(Cl)ccc6c(N)c5C(C3)C4)nn2)ccc1O (configuration not stated) | 8.8 ×10⁻⁶ cm/s | 13 | inactive | inactive | inactive | Active | 1.93 ms | inactive | 1.96 ms | 92 µM |  |  |  | inactive |  | 0.652 mV/ms | 0.738 mV/ms | inactive |
